Test results taken from ChEMBL document CHEMBL1154237, “Influenza A (H(1)N(1)) Antiviral and Cytotoxic Agents from Ferula assa-foetida” (J Nat Prod, 2009).
≈ marks a conversion by molar mass, not a printed value.

Tests used:
[1] = Cytotoxicity against human Hep3B cells after 3 days by MTT assay; format: functional, cell-based, Hep 3B2; settings: 72 h
Outline: (§1)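 Freshly trypsinized cells were seeded at 5000-10 000 cells/well, with compounds added from DMSO stock, and cultured 3 days. Attached cells were then incubated with MTT (0.5 mg/mL, 1 h), solubilized in DMSO, and absorbance read at 550 nm.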

[2] = test system: HepG2; assay: Cytotoxicity against human HepG2 cells after 3 days by MTT assay; format: functional, cell-based; settings: HepG2, 72 h; outline: as §1
[3] = test system: MCF7; assay: Cytotoxicity against human MCF7 cells after 3 days by MTT assay; format: functional, cell-based; settings: MCF7, 72 h; outline: as §1
[4] = test system: Ca9-22; assay: Cytotoxicity against human Ca9-22 cells after 3 days by MTT assay; format: functional, cell-based; settings: Ca9-22, 72 h; outline: as §1
[5] = test system: A549; assay: Cytotoxicity against human A549 cells after 3 days by MTT assay; format: functional, cell-based; settings: A549, 72 h; outline: as §1
[6] = test system: MDA-MB-231; assay: Cytotoxicity against human MDA-MB-231 cells after 3 days by MTT assay; format: functional, cell-based; settings: MDA-MB-231, 72 h; outline: as §1
[7] = test system: Influenza A virus; assay: Antiviral activity against Influenza A virus H1N1 infected in MDCK cells assessed as inhibition of virus-induced cytopathic effect after 3 days by XTT assay; format: functional, organism-based; settings: 72 h
Outline: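 MDCK cells, trypsinized and seeded at 1.0 × 10^5 cells/mL, grown 24 h at 35 °C, 5% CO2 in MEM with 2% FCS plus antibiotics. Virus added for 1 h, then test substances at several concentrations in triplicate. After 3 days at 35 °C, XTT added for 3 h and OD492/OD690 read.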

SMILES | IC50 [1] | IC50 [2] | IC50 [3] | IC50 [4] | IC50 [5] | IC50 [6] | IC50 [7] | IC90 [7]
COc1cccc2c1C(=O)c1c(O)c3c(c(O)c1C2=O)C[C@@](O)(C(=O)CO)C[C@@H]3O[C@H]1C[C@H](N)[C@H](O)[C@H](C)O1 [DOXORUBICIN] | 0.41 µg/mL (≈ 0.754 µM) | 0.16 µg/mL (≈ 0.294 µM) | 0.43 µg/mL (≈ 0.791 µM) | 0.14 µg/mL (≈ 0.258 µM) | 0.35 µg/mL (≈ 0.644 µM) | – | – | –
C=C1CC[C@]2(C)C(C)(C)[C@@H](OC(C)=O)CC[C@]2(C)[C@H]1COc1ccc2ccc(=O)oc2c1 [POLYANTHININ] | 5.9 µg/mL (≈ 13.5 µM) | 10.4 µg/mL (≈ 23.8 µM) | 9.94 µg/mL (≈ 22.7 µM) | 12.7 µg/mL (≈ 28.9 µM) | 12.3 µg/mL (≈ 28 µM) | 15.7 µg/mL (≈ 35.8 µM) | – | –
CC(=O)OC(CC=C(C)C)/C(C)=C/[C@@H](O)C/C(C)=C/COc1ccc2ccc(=O)oc2c1 (stereo partly drawn) | 9.82 µg/mL (≈ 22.3 µM) | 15.6 µg/mL (≈ 35.4 µM) | > 20 µg/mL | 14.2 µg/mL (≈ 32.3 µM) | > 20 µg/mL | > 20 µg/mL | 0.81 µg/mL (≈ 1.84 µM) | 1.56 µg/mL (≈ 3.54 µM)
C=C1CC[C@@H]2C(C)(C)[C@H](O)CC[C@@]2(C)[C@H]1COc1ccc2ccc(=O)oc2c1 [FARNESIFEROL A] | 7.66 µg/mL (≈ 20 µM) | 14.9 µg/mL (≈ 38.9 µM) | 15.6 µg/mL (≈ 40.7 µM) | 12.1 µg/mL (≈ 31.6 µM) | 15.8 µg/mL (≈ 41.3 µM) | 19 µg/mL (≈ 49.7 µM) | 0.51 µg/mL (≈ 1.33 µM) | 0.64 µg/mL (≈ 1.67 µM)
CC(C)=C1CC[C@H](C)[C@](C)(COc2ccc3ccc(=O)oc3c2)[C@H]1CCC(=O)O [GALBANIC ACID] | – | – | – | – | – | – | 0.45 µg/mL (≈ 1.13 µM) | –
CC1=CC[C@@H]2C(C)(C)[C@@H](O)CC[C@@]2(C)[C@@H]1COc1ccc2ccc(=O)oc2c1 [CONFEROL] | 2.63 µg/mL (≈ 6.88 µM) | 0.51 µg/mL (≈ 1.33 µM) | 3.38 µg/mL (≈ 8.84 µM) | 6.83 µg/mL (≈ 17.9 µM) | 9.08 µg/mL (≈ 23.7 µM) | > 20 µg/mL | 0.47 µg/mL (≈ 1.23 µM) | 0.83 µg/mL (≈ 2.17 µM)
C/C(=C\COc1ccc2ccc(=O)oc2c1)CC[C@@H]1C(C)(C)[C@H]2CC[C@]1(C)O2 [FARNESIFEROL C] | – | – | – | – | – | – | 0.29 µg/mL (≈ 0.758 µM) | 0.5 µg/mL (≈ 1.31 µM)
C[C@@H]1C[C@@H](O)[C@]2(C)[C@@H](C)C(=O)CC[C@H]2[C@]1(C)COc1ccc2ccc(=O)oc2c1 [KAMOLONOL] | 17.9 µg/mL (≈ 45 µM) | > 20 µg/mL | > 20 µg/mL | > 20 µg/mL | > 20 µg/mL | > 20 µg/mL | – | –
CC(C)=CCC/C(C)=C/[C@@H](O)C/C(C)=C/COc1ccc2ccc(=O)oc2c1 | – | – | – | – | – | – | 0.36 µg/mL (≈ 0.941 µM) | 0.62 µg/mL (≈ 1.62 µM)
NC12CC3CC(CC(C3)C1)C2 [AMANTADINE] | – | – | – | – | – | – | 0.92 µg/mL (≈ 6.08 µM) | –
C/C(=C\COc1ccc2ccc(=O)oc2c1)CC/C=C(\C)CC[C@@H](O)C(C)(C)O | > 20 µg/mL | > 20 µg/mL | 14.3 µg/mL (≈ 35.6 µM) | > 20 µg/mL | 11 µg/mL (≈ 27.4 µM) | > 20 µg/mL | 0.99 µg/mL (≈ 2.47 µM) | 2.05 µg/mL (≈ 5.12 µM)
COC(=O)CC[C@H]1C(=C(C)C)CC[C@H](C)[C@]1(C)COc1ccc2ccc(=O)oc2c1 [METHYL GALBANATE] | 4.33 µg/mL (≈ 10.5 µM) | 8.42 µg/mL (≈ 20.4 µM) | > 20 µg/mL | 19.1 µg/mL (≈ 46.3 µM) | > 20 µg/mL | > 20 µg/mL | 0.26 µg/mL (≈ 0.63 µM) | –
CC1=CC(=O)[C@@H]2C(C)(C)C(=O)CC[C@@]2(C)[C@@H]1COc1ccc2ccc(=O)oc2c1 | – | – | – | – | – | – | 0.32 µg/mL (≈ 0.811 µM) | 0.37 µg/mL (≈ 0.938 µM)
CCC(C)SSC/C=C/OS(C)=O (stereo not drawn) [FOETISULFIDE C] | 19.2 µg/mL (≈ 79.9 µM) | > 20 µg/mL | > 20 µg/mL | 16.5 µg/mL (≈ 68.5 µM) | 9.14 µg/mL (≈ 38 µM) | > 20 µg/mL | – | –
CC1=CC(=O)[C@@H]2C(C)(C)[C@H](O)CC[C@@]2(C)[C@@H]1COc1ccc2ccc(=O)oc2c1 [LIGUPERSIN A] | – | – | – | – | – | – | 0.86 µg/mL (≈ 2.17 µM) | 1.75 µg/mL (≈ 4.41 µM)
COc1cc(C=O)ccc1O [VANILLIN] | > 20 µg/mL | > 20 µg/mL | 15.7 µg/mL (≈ 103 µM) | > 20 µg/mL | 16.4 µg/mL (≈ 108 µM) | > 20 µg/mL | – | –
